Tests used:
[1] = target: High affinity 3',5'-cyclic-AMP phosphodiesterase 7A (Homo sapiens, UniProt Q13946); test: Inhibition of human recombinant PDE7A1 expressed in baculovirus infected insect Sf21 cells after 30 mins by scintillation proximity assay
Outline: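 Full-length human recombinant PDE7A1 produced in baculovirus-infected Sf21 cells. SPA read-out with [3H]-cAMP at 20 nM in 80 mM Tris/10 mM MgSO4, pH 7.4. Reaction run 30 min at 37 °C before bead addition and scintillation counting. Background measured without enzyme. IC50 derived.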

[2] = target: 3',5'-cyclic-AMP phosphodiesterase 4A (Homo sapiens, UniProt P27815); test: Inhibition of human recombinant PDE4A4 expressed in baculovirus infected insect Sf21 cells after 30 mins by scintillation proximity assay
3',5'-cyclic-AMP phosphodiesterase 4A, sequence (P27815 whole entry): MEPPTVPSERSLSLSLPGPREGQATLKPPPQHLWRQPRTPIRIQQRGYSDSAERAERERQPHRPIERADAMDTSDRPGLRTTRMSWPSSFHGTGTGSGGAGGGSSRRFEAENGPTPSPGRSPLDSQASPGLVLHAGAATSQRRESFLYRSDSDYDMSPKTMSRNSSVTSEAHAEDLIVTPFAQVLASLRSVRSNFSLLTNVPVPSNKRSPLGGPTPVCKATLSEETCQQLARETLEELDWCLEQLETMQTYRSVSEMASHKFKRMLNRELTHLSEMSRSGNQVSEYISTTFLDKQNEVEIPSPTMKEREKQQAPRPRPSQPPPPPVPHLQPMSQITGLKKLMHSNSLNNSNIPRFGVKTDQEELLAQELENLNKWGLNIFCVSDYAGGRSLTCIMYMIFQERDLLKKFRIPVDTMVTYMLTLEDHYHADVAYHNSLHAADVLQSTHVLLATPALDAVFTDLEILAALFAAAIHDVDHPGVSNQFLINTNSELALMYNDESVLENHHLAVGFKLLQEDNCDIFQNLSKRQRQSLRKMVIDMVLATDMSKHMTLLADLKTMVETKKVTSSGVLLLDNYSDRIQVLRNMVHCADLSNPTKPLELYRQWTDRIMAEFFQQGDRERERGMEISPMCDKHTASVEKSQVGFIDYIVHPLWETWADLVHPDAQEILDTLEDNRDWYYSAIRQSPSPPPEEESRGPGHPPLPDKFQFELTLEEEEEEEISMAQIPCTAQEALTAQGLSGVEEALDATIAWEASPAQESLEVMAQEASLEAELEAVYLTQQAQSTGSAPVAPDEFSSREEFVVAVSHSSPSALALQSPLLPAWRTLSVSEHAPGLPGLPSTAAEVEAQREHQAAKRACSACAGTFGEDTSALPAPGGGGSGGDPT
Outline: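 Full-length human recombinant enzyme expressed in baculovirus-infected Sf21 cells. Scintillation proximity assay with 500 nM [3H]-cAMP substrate in 80 mM Tris/10 mM MgSO4, pH 7.4. Incubated 30 min at 37 °C, then SPA beads added and plates counted. Background taken in presence of 10 µM rolipram. IC50 reported.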

[3] = species: Homo sapiens; test: Selectivity ratio of IC50 for human recombinant PDE4A4 to IC50 for human recombinant PDE7A1
Outline: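 Ratio of IC50 values for the two enzymes. PDE4A4 run at 500 nM [3H]-cAMP with a 10 µM rolipram background; PDE7A1 run at 20 nM [3H]-cAMP with a no-enzyme background. Both used full-length human enzymes from Sf21 cells, 30 min at 37 °C, pH 7.4 Tris/MgSO4, SPA read-out.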

[4] = target: Dual specificity calcium/calmodulin-dependent 3',5'-cyclic nucleotide phosphodiesterase 1B (Homo sapiens, UniProt Q01064); test: Inhibition of human recombinant PDE1B
Dual specificity calcium/calmodulin-dependent 3',5'-cyclic nucleotide phosphodiesterase 1B, sequence (Q01064 whole entry): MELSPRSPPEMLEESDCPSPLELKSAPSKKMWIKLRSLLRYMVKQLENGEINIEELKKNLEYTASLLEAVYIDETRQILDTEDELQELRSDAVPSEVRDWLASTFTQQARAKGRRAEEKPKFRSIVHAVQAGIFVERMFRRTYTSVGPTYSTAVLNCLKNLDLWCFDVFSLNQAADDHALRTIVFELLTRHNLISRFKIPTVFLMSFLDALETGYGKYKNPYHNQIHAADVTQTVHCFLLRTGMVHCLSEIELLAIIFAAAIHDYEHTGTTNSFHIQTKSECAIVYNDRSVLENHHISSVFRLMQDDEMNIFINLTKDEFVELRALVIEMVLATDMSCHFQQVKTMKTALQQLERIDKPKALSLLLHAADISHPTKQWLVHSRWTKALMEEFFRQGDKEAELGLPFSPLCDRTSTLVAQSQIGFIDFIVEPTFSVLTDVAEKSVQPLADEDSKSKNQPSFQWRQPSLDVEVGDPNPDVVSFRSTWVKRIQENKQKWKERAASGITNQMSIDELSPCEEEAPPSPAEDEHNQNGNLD

[5] = target: cGMP-dependent 3',5'-cyclic phosphodiesterase (Homo sapiens, UniProt O00408); test: Inhibition of human recombinant PDE2A
[6] = target: cGMP-inhibited 3',5'-cyclic phosphodiesterase 3A (Homo sapiens, UniProt Q14432); test: Inhibition of human recombinant PDE3A
cGMP-inhibited 3',5'-cyclic phosphodiesterase 3A, sequence (Q14432 whole entry): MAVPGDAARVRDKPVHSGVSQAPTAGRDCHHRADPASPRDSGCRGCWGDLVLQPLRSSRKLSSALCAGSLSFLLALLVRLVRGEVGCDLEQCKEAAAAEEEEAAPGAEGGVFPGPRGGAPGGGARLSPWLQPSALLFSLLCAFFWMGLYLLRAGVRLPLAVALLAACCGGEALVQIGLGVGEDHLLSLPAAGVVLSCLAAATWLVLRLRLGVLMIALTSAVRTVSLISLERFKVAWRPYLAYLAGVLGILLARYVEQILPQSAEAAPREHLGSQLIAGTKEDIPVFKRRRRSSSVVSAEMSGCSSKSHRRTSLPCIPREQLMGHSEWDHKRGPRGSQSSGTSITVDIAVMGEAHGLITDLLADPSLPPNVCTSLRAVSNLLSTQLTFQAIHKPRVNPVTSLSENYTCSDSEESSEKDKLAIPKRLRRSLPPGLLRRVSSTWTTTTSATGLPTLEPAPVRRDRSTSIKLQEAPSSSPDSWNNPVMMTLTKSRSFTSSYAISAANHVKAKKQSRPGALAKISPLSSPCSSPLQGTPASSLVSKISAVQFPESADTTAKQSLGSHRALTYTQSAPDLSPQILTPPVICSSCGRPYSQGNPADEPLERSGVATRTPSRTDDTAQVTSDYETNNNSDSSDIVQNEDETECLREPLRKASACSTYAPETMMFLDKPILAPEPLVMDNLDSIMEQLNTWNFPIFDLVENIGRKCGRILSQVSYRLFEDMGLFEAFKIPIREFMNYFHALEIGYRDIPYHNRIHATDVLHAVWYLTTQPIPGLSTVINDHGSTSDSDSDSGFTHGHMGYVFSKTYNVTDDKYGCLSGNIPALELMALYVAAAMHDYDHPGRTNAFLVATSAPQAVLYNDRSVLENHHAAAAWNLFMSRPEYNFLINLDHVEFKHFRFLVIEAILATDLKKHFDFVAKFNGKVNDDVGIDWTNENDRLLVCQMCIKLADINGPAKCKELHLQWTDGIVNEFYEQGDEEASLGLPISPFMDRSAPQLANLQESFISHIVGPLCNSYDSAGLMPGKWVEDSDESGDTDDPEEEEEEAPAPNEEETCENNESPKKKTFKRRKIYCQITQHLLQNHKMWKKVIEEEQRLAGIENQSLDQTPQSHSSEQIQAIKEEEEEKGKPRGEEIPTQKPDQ

[7] = target: cGMP-specific 3',5'-cyclic phosphodiesterase (Homo sapiens, UniProt O76074); test: Inhibition of human recombinant PDE5A
[8] = target: High affinity cAMP-specific and IBMX-insensitive 3',5'-cyclic phosphodiesterase 8A (Homo sapiens, UniProt O60658); test: Inhibition of human recombinant PDE8A
High affinity cAMP-specific and IBMX-insensitive 3',5'-cyclic phosphodiesterase 8A, sequence (O60658 whole entry): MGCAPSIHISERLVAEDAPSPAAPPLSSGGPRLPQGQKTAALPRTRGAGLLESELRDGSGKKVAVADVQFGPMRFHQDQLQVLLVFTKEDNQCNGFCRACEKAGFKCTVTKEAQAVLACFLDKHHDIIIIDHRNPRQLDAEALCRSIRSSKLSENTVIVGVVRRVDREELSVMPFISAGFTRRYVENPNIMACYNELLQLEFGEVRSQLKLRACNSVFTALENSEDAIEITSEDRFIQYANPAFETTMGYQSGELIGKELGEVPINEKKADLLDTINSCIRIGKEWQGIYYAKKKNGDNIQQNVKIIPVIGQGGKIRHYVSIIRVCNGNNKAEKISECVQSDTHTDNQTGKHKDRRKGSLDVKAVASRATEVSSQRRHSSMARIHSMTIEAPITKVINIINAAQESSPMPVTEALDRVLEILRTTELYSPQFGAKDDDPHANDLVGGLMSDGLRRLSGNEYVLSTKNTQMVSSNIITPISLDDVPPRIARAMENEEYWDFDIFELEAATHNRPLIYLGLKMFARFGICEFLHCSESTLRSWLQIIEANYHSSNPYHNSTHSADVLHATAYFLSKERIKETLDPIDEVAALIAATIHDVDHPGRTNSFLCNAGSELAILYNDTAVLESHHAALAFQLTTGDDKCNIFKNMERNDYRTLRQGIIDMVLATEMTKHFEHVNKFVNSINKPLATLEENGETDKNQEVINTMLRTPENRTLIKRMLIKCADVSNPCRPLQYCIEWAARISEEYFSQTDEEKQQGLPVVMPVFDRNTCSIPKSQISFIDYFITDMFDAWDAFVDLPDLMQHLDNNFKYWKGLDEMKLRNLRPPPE

[9] = target: High affinity cGMP-specific 3',5'-cyclic phosphodiesterase 9A (Homo sapiens, UniProt O76083); test: Inhibition of human recombinant PDE9A
High affinity cGMP-specific 3',5'-cyclic phosphodiesterase 9A, sequence (O76083 whole entry): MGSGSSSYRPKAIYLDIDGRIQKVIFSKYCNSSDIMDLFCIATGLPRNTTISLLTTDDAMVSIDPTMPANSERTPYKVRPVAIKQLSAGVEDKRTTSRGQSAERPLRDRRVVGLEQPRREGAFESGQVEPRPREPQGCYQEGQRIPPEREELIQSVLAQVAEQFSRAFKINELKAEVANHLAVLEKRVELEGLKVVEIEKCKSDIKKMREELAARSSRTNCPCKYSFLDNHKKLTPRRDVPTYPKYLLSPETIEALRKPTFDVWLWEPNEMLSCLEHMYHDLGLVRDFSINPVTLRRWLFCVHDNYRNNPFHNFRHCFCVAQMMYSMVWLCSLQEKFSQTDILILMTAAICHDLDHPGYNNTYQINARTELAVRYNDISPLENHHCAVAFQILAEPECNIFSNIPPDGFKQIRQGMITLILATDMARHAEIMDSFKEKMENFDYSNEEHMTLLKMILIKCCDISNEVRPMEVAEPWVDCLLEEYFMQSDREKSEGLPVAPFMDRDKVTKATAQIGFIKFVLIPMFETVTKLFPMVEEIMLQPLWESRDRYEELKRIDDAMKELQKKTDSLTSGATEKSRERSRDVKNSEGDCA

[10] = target: cAMP and cAMP-inhibited cGMP 3',5'-cyclic phosphodiesterase 10A (Homo sapiens, UniProt Q9Y233); test: Inhibition of human recombinant PDE10A
[11] = target: Dual 3',5'-cyclic-AMP and -GMP phosphodiesterase 11A (Homo sapiens, UniProt Q9HCR9); test: Inhibition of human recombinant PDE11A
[12] = Inhibition of bovine PDE6; set-up: species or system Bos taurus

High affinity 3',5'-cyclic-AMP phosphodiesterase 7A, sequence (Q13946 whole entry): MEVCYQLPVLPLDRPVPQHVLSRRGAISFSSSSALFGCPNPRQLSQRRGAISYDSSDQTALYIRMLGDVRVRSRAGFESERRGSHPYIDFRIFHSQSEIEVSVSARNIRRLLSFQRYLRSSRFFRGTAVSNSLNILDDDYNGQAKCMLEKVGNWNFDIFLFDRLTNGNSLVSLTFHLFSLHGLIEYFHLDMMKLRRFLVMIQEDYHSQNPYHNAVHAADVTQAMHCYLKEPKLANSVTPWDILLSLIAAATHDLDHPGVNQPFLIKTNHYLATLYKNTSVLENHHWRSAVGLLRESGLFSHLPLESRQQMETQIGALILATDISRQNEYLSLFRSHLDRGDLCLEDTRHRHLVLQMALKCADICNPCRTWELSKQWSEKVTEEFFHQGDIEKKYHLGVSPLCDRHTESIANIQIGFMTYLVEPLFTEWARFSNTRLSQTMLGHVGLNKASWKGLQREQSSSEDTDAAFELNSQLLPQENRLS

SMILES	IC50 [1] [µM]	IC50 [2] [µM]	also measured
CC(=O)c1ccc(NC(=O)c2cn(Cc3c(F)cccc3Cl)c3ccc(=O)[nH]c3c2=O)cc1	0.018	0.161	Ratio IC50 [3]: 6
NC(=O)c1ccc(NC(=O)c2cn(Cc3c(F)cccc3Cl)c3ccc(=O)[nH]c3c2=O)cc1	0.01	0.09	Ratio IC50 [3]: 6
CCN(CC)c1ccc(NC(=O)c2cn(Cc3c(F)cccc3Cl)c3ccc(=O)[nH]c3c2=O)cc1	0.06	> 5	IC50 [4]: > 5 µM; IC50 [5]: > 5 µM; IC50 [6]: > 5 µM; IC50 [7]: > 5 µM; IC50 [8]: > 5 µM; IC50 [9]: > 5 µM; IC50 [10]: > 5 µM; IC50 [11]: > 5 µM; IC50 [12]: > 5 µM; Ratio IC50 [3]: > 83
CC(=O)Nc1ccc(NC(=O)c2cn(Cc3c(F)cccc3F)c3ccc(=O)[nH]c3c2=O)cc1	0.024	0.362	–
CSc1ccc(NC(=O)c2cn(Cc3c(F)cccc3F)c3ccc(=O)[nH]c3c2=O)cc1	0.086	> 1	–
O=C(Nc1ccc(C(=O)N2CCOCC2)cc1)c1cn(Cc2c(F)cccc2F)c2ccc(=O)[nH]c2c1=O	0.188	1.06	–
CS(=O)(=O)c1cccc(NC(=O)c2cn(Cc3c(F)cccc3Cl)c3ccc(=O)[nH]c3c2=O)c1	0.059	1.42	Ratio IC50 [3]: 24
NC(=O)c1cccc(NC(=O)c2cn(Cc3c(F)cccc3Cl)c3ccc(=O)[nH]c3c2=O)c1	0.044	0.58	Ratio IC50 [3]: 6
O=C(Nc1ccc(N2CCOCC2)cc1)c1cn(Cc2ccc(F)cc2)c2ccc(=O)[nH]c2c1=O	2.38	> 5	–
O=C(Nc1ccc(N2CCOCC2)cc1)c1cn(Cc2c(F)cccc2F)c2cccnc2c1=O	0.823	0.379	–
CNC(=O)c1ccc(NC(=O)c2cn(Cc3c(F)cccc3F)c3ccc(=O)[nH]c3c2=O)cc1	0.029	0.56	–
O=C(Nc1ccc(F)cc1)c1cn(Cc2c(F)cccc2F)c2ccc(=O)[nH]c2c1=O	0.179	> 1	–
O=C(Nc1ccc(N2CCOCC2)cc1)c1cn(Cc2ccc(OC(F)(F)F)cc2)c2ccc(=O)[nH]c2c1=O	> 1	> 1	–
CCN(CC)c1ccc(NC(=O)c2cn(Cc3c(F)cccc3F)c3ccc(=O)[nH]c3c2=O)cc1	0.046	0.442	–
O=C(Nc1ccc(O)cc1)c1cn(Cc2c(F)cccc2F)c2ccc(=O)[nH]c2c1=O	0.105	> 1	–
COc1cc(NC(=O)c2cn(Cc3ccccc3Cl)c3ccc(=O)[nH]c3c2=O)cc(OC)c1OC	0.178	> 1	–
COc1cc(NC(=O)c2cn(Cc3c(F)cccc3F)c3ccc(=O)[nH]c3c2=O)cc(OC)c1	0.212	> 1	–

SMILES	IC50 [1] [µM]	IC50 [2] [µM]	also measured
O=C(Nc1ccc(OC(F)F)cc1)c1cn(Cc2c(F)cccc2F)c2ccc(=O)[nH]c2c1=O	0.071	0.568	–
CN(C)c1ccc(NC(=O)c2cn(Cc3c(F)cccc3Cl)c3ccc(=O)[nH]c3c2=O)cc1	0.039	0.402	Ratio IC50 [3]: 6
O=C(O)Cc1ccc(NC(=O)c2cn(Cc3c(F)cccc3F)c3ccc(=O)[nH]c3c2=O)cc1	0.176	> 1	–
O=C(Nc1ccc(N2CCOCC2)cc1)c1cn(Cc2ccc(F)cc2F)c2ccc(=O)[nH]c2c1=O	> 1	> 1	–
COc1cc(NC(=O)c2cn(Cc3c(F)cccc3Cl)c3ccc(=O)[nH]c3c2=O)cc(OC)c1OC	0.033	> 1	–
N#Cc1ccc(NC(=O)c2cn(Cc3c(F)cccc3F)c3ccc(=O)[nH]c3c2=O)cc1	0.096	> 1	–
O=C(Nc1ccc(N2CCOCC2)cc1)c1cn(Cc2c(F)cccc2Cl)c2ccc(=O)[nH]c2c1=O	0.013	> 1	IC50 [4]: > 1 µM; IC50 [5]: > 1 µM; IC50 [6]: > 1 µM; IC50 [7]: > 1 µM; IC50 [8]: > 1 µM; IC50 [9]: > 1 µM; IC50 [10]: > 1 µM; IC50 [11]: > 1 µM; IC50 [12]: > 1 µM; Ratio IC50 [3]: > 77
Cc1ccccc1Cn1cc(C(=O)Nc2ccc(N3CCOCC3)cc2)c(=O)c2[nH]c(=O)ccc21	0.266	> 1	–
O=C(Nc1ccc(S(=O)(=O)Nc2nccs2)cc1)c1cn(Cc2c(F)cccc2Cl)c2ccc(=O)[nH]c2c1=O	0.032	0.274	–
CS(=O)(=O)c1ccc(NC(=O)c2cn(Cc3c(F)cccc3Cl)c3ccc(=O)[nH]c3c2=O)cc1	0.012	0.073	Ratio IC50 [3]: 6
CC(=O)Nc1ccc(NC(=O)c2cn(Cc3c(F)cccc3Cl)c3ccc(=O)[nH]c3c2=O)cc1	0.017	0.362	Ratio IC50 [3]: 6
COc1cc(NC(=O)c2cn(Cc3ccc(F)cc3Cl)c3ccc(=O)[nH]c3c2=O)cc(OC)c1OC	0.192	> 1	–
O=C(O)c1ccc(NC(=O)c2cn(Cc3c(F)cccc3F)c3ccc(=O)[nH]c3c2=O)cc1	0.2	1.52	–
NS(=O)(=O)c1ccc(NC(=O)c2cn(Cc3c(F)cccc3Cl)c3ccc(=O)[nH]c3c2=O)cc1	0.02	0.385	Ratio IC50 [3]: 19
Nc1ccc(NC(=O)c2cn(Cc3c(F)cccc3F)c3ccc(=O)[nH]c3c2=O)cc1	0.104	0.477	–
COc1ccc2c(n1)c(=O)c(C(=O)Nc1ccc(N3CCOCC3)cc1)cn2Cc1c(F)cccc1F	> 5	> 5	–
O=C(NCc1ccncc1)c1ccc(NC(=O)c2cn(Cc3c(F)cccc3F)c3ccc(=O)[nH]c3c2=O)cc1	0.02	0.43	–
